Experimental data published in ChEMBL document CHEMBL4152379, “Discovery of Pyrrolidine Sulfonamides as Selective and Orally Bioavailable Antagonists of Transient Receptor Potential Vanilloid-4 (TRPV4)” (J Med Chem, 2018).
≈ marks a conversion by molar mass, not a printed value. One block for each molecule: values may come before it.

Legend:
[1] = biological target: Transient receptor potential cation channel subfamily V member 4 (Homo sapiens, UniProt Q9HBA0); experiment: Antagonist activity at human TRPV4 expressed in BHK/AC9 or HEK MSR2 cells assessed as inhibition of GSK634775-induced Ca2+ flux pre-incubated for 10 mins before agonist addition by FLIPR assay
Transient receptor potential cation channel subfamily V member 4, sequence (Q9HBA0 whole entry): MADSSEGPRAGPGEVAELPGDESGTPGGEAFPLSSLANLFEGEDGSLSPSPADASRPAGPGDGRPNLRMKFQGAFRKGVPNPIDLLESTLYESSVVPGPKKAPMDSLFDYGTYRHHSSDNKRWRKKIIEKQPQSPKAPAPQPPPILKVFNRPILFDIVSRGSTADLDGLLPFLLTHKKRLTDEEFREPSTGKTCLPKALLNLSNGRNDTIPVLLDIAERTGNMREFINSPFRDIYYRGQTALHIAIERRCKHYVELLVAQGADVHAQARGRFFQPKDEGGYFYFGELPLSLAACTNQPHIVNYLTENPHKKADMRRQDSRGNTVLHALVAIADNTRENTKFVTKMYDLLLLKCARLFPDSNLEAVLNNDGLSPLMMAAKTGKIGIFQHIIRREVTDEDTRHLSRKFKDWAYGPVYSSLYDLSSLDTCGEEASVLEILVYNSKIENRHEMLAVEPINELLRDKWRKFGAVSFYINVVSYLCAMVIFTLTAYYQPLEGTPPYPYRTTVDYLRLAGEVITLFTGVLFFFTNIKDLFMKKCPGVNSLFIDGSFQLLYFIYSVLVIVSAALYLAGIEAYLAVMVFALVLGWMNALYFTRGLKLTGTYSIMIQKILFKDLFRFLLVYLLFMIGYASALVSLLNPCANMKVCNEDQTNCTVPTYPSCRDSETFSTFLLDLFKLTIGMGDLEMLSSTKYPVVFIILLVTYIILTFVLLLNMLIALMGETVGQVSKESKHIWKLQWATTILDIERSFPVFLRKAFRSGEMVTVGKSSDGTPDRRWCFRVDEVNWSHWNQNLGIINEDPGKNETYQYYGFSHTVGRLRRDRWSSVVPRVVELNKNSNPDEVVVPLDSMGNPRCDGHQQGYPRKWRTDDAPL

[2] = Clearance in iv dosed Sprague-Dawley rat; format: ADME, organism-based; conditions: in vivo
Method in brief: (§1)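 Male Sprague-Dawley rats with femoral vein, femoral artery and gastric catheters; noncrossover design, 2 rats per route; cassette dosing of up to five compounds. i.v. target 1 mg/kg in 5% DMSO/20% Cavitron (pH 4), infused over 30 min. Oral gastric bolus target 2 mg/kg in 5% DMSO/6% Cavitron (pH 4). Plasma sampled to 24 h and measured by HPLC−MS/MS. Noncompartmental analysis; F from dose-normalized AUC(0−∞) relative to mean i.v. AUC.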

[3] = Oral bioavailability in Sprague-Dawley rat; format: ADME, organism-based; conditions: in vivo
Method in brief: as §1

[4] = species: Rattus norvegicus; experiment: Unbound clearance in Sprague-Dawley rat; format: ADME, organism-based; conditions: in vivo
[5] = Aqueous solubility of the compound; format: physicochemical; conditions: buffer
[6] = Lipophilicity, log D of the compound by chromatography; format: physicochemical
[7] = Fraction unbound in Sprague-Dawley rat plasma; format: ADME, cell-free
[8] = MRT in iv dosed Sprague-Dawley rat; format: ADME, organism-based; conditions: in vivo
Method in brief: as §1

[9] = tested on: Rattus norvegicus; experiment: In vivo antagonist activity at TRPV4 in iv dosed Sprague-Dawley rat assessed as inhibition of GSK1016790A-induced increase in lung wet weight by measuring lung weight/body weight ratio in at 0.23 mg/kg, iv dosed via bolus dose followed by iv infusion at 5.1 ug/kg/min for 60 mins; format: functional
Method in brief: (§2)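 Sprague-Dawley rats given an i.v. bolus loading dose, then a 60 min continuous i.v. infusion to reach steady-state plasma exposure. Challenged with GSK1016790A at 10 μg/kg/min by 10 min i.v. infusion. Mean arterial pressure and lung wet weight/body weight ratio recorded. Mean ± SEM; comparisons by ANOVA with Dunnett's or Bonferroni post hoc tests.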

[10] = Steady state plasma concentration in Sprague-Dawley rat at 0.08 mg/kg, iv dosed via bolus dose followed by iv infusion at 1.7 ug/kg/min for 60 mins; format: ADME, organism-based; conditions: in vivo, 1 h
[11] = tested on: Rattus norvegicus; experiment: In vivo antagonist activity at TRPV4 in iv dosed Sprague-Dawley rat assessed as inhibition of GSK1016790A-induced reduction in mean arterial pressure at 0.03 to 0.23 mg/kg, iv dosed via bolus dose followed by iv infusion at 0.6 to 5.1 ug/kg/min for 60 mins; format: functional, organism-based
Method in brief: as §2

[12] = tested on: Rattus norvegicus; experiment: In vivo antagonist activity at TRPV4 in iv dosed Sprague-Dawley rat assessed as inhibition of GSK1016790A-induced increase in lung wet weight by measuring lung weight/body weight ratio in at 0.03 to 0.23 mg/kg, iv dosed via bolus dose followed by iv infusion at 0.6 to 5.1 ug/kg/min for 60 mins; format: functional, organism-based
Method in brief: as §2

[13] = Steady state plasma concentration in Sprague-Dawley rat at 0.03 mg/kg, iv dosed via bolus dose followed by iv infusion at 0.6 ug/kg/min for 60 mins; format: ADME, organism-based; conditions: in vivo, 1 h
[14] = Steady state plasma concentration in Sprague-Dawley rat at 0.23 mg/kg, iv dosed via bolus dose followed by iv infusion at 5.1 ug/kg/min for 60 mins; format: ADME, organism-based; conditions: in vivo, 1 h
[15] = tested on: Rattus norvegicus; experiment: In vivo antagonist activity at TRPV4 in iv dosed Sprague-Dawley rat assessed as inhibition of GSK1016790A-induced reduction in mean arterial pressure at 0.23 mg/kg, iv dosed via bolus dose followed by iv infusion at 5.1 ug/kg/min for 60 mins; format: functional
Method in brief: as §2

SMILES: N#Cc1ccc(OC2CCN(S(=O)(=O)c3ccc(Cl)cc3Cl)C2)cc1F (racemic)
- IC50 [1]: 0.32 µM

SMILES: N#Cc1ccc(O[C@H]2CN(S(=O)(=O)c3ccc(Cl)cc3Cl)C[C@@H]2CO)cc1F (racemic)
- IC50 [1]: 0.2 µM

SMILES: N#Cc1ccc(OCC2(O)CCN(S(=O)(=O)c3ccc(Cl)cc3Cl)CC2)cc1F
- IC50 [1]: 0.13 µM
- clearance [2]: 1.14 L/h/kg
- bioavailability [3]: 56%
- CL free [4]: 87.66 L/h/kg
- solubility [5]: 7.5 µM (≈ 3.44 µg/mL)
- chromatographic logD [6]: 6.3
- fraction unbound [7]: 0.013
- MRT [8]: 1.5 h

SMILES: N#Cc1ccc(OC[C@@]2(O)CN(S(=O)(=O)c3ccc(Cl)cc3Cl)C[C@@H]2O)cc1F (racemic)
- IC50 [1]: 0.15 µM

SMILES: N#Cc1ccc(O[C@H]2CN(S(=O)(=O)c3ccc(Cl)cc3Cl)C[C@H]2O)cc1F (racemic)
- IC50 [1]: 0.1 µM

SMILES: N#Cc1ccc(OCC2CCN(S(=O)(=O)c3ccc(Cl)cc3Cl)CC2)cc1F
- IC50 [1]: 6.3 µM

SMILES: N#Cc1ccc(OCC2(O)CCN(S(=O)(=O)c3ccc(Cl)cc3Cl)C2)cc1F (racemic)
- IC50 [1]: 0.15 µM

SMILES: N#Cc1ccc(O[C@H]2CN(S(=O)(=O)c3ccc(Cl)cc3Cl)C[C@]2(O)CO)cc1F (racemic)
- IC50 [1]: 0.1 µM

SMILES: N#Cc1ccc(OC[C@@H]2CN(S(=O)(=O)c3ccc(Cl)cc3Cl)C[C@H]2O)cc1F (racemic)
- IC50 [1]: 1 µM

SMILES: N#Cc1ccc(OC[C@H]2CN(S(=O)(=O)c3ccc(Cl)cc3Cl)C[C@H]2O)cc1F (racemic)
- IC50 [1]: 1.5 µM

Molecules with a lower IC50 [1], results first:

- IC50 [1]: 0.004 µM
SMILES: N#Cc1ccc(O[C@H]2CN(S(=O)(=O)c3ccc(Cl)cc3Cl)C[C@@]2(O)CO)cc1F (racemic)

- IC50 [1]: 0.05 µM
SMILES: N#Cc1ccc(O[C@H]2CN(S(=O)(=O)c3ccc(Cl)cc3Cl)C[C@H]2CO)cc1F (racemic)

- IC50 [1]: 0.05 µM
SMILES: N#Cc1ccc(OCC2(O)CN(S(=O)(=O)c3ccc(Cl)cc3Cl)C2)cc1F

- IC50 [1]: 0.04 µM
SMILES: N#Cc1ccc(O[C@H]2CN(S(=O)(=O)c3ccc(Cl)cc3Cl)C[C@@H]2O)cc1F (racemic)

- IC50 [1]: 0.001 µM
- clearance [2]: 4.92 L/h/kg
- bioavailability [3]: 72%
- Cpss [10]: 40 nM
- Cpss [13]: 30 nM
- Cpss [14]: 90 nM
- CL free [4]: 84 L/h/kg
- solubility [5]: 90 µM (≈ 43.7 µg/mL)
- chromatographic logD [6]: 4.6
- fraction unbound [7]: 0.049
- MRT [8]: 0.8 h
SMILES: N#Cc1ccc(O[C@H]2CN(S(=O)(=O)c3ccc(C(F)(F)F)cc3C#N)C[C@@]2(O)CO)cc1F
- inhibition (INH) [9]: 100%
- inhibition [11]: Dose-dependent effect
- inhibition [12]: Dose-dependent effect
- inhibition (INH) [15]: 100%
